Experimental data: PubChem BioAssay AID617 (SRMLSC, 2007)
pIC50: −log10 of the molar value.

Tested on: E. coli BW25113 ΔtolC growth inhibition, OD615
Experiment: growth inhibitors of E. coli tolC mutant, dose response, strain BW25113 ΔtolC::kan (AID 617)
Outline: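 Material: E. coli BW25113 ΔtolC::kan bacteria; input: inoculum from 1:1000-diluted 1.5 h subculture; medium: kanamycin-containing LB broth, 50 µg/mL; dosing: compounds in serially diluted dose-response series; incubation: 20 h exposure at 37 °C; measured by: absorbance at 615 nm; control set: chloramphenicol control, 30 µM final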

Row | Structure (SMILES) | pIC50
1 | O=C(Nc1ccc2c(c1)OCO2)c1ccc(COc2ccc3c(c2)CCC3)o1 | 5.11
2 | N#Cc1nc(-c2ccc(OCc3ccccc3Cl)cc2)oc1NCCCn1ccnc1 | 5.29
3 | Cc1nn(Cc2ccccc2)c(C)c1C(=O)OCC(=O)c1cc(C)n(C2CC2)c1C | 4.95
4 | CN1CCN(c2c(F)cc3c(=O)c(C(=O)O)cn4c3c2SCC4)CC1 | 6.04
5 | Cc1ccc2c(c1)c(C)c(C)n2CC(O)Cn1nc(C)c(Br)c1C (centres undefined) | 4.93
6 | Cc1ccc(Nc2cc(C)nn2-c2nc(C)cc(=O)[nH]2)cc1 | 6.74
7 | O=C(CSc1nnc2scc(-c3ccccc3)n12)Nc1nsc(-c2ccccc2)n1 | 4.88
8 | CC(=O)Nc1nc2ccccc2n1Cc1ccccc1C | 4.74
9 | Cc1cc(C)nc(-n2nc(C)cc2Nc2ccccc2)n1 | 5.58
10 | Cc1ccc(Cl)cc1N1CCN(C(=O)COc2ccc(S(=O)(=O)NC(C)C)cc2)CC1 | 4.97
11 | CCc1cc2c(N3CCN(c4ccccc4)CC3)ncnc2s1 | 4.87
12 | CC1Cc2ccccc2N1C(=O)Cn1c(=O)oc2cc(S(=O)(=O)NC3CCCC3)ccc21 (centres undefined) | 5.36
13 | Cc1cccc(NC(=O)c2cc(NC(=O)C3CCCCC3C(=O)O)ccc2N2CCCCC2)c1 (centres undefined) | 5.21
14 | CN(C)c1ccc(C2C=C(c3ccc(Cl)cc3OC(F)F)Nc3ncnn32)cc1 (centres undefined) | 5.71
15 | CCCCCCC(=O)N1CCC(c2nc3c(nnn3Cc3ccccc3Cl)c(=O)[nH]2)CC1 | 5.20
16 | O=C(Nc1ccc(N2CCN(C(=O)c3ccco3)CC2)c(Cl)c1)c1cccs1 | 4.91
17 | COc1ccc(Cl)cc1N(C)C(=O)CCc1nc(-c2ccc(C)cc2)no1 | 4.82
18 | Cc1cccn2c(=O)c3c(nc12)N1CCC(Cc2ccccc2)CC1C1(C3)C(=O)N(C)C(=O)N(C)C1=O (centres undefined) | 4.75
19 | Cc1cccc(N(C)C(=O)c2cc3cc4ccc(C)cc4nc3o2)c1 | 4.62
20 | C=CCn1c(SCC(=O)Nc2nc3ccccc3s2)nnc1-c1ccccc1O | 5.08
21 | CCCc1cc(C(=O)Nc2cccc(Cl)c2)no1 | 4.83
22 | COc1cccc(NC(=O)Nc2nnc(N3CCCCC3C)s2)c1 (centres undefined) | 5.07

Row | Structure (SMILES) | pIC50
23 | COc1cccc(C(=O)Nc2nnc(-c3cccs3)o2)c1 | 5.41
24 | CC(C)c1nnc(NC(=O)c2c(O)c3cccc4c3n(c2=O)CC4)s1 | 4.46
25 | O=C(CN(C1CC1)S(=O)(=O)c1ccc(S(=O)(=O)NC2CCCCC2)cc1)Nc1ccccc1 | 4.98
26 | Clc1ccccc1OCc1nnc(-c2ccccc2Br)o1 | 4.91
27 | O=S(=O)(Nc1ccc2oc(-c3ccccc3)nc2c1)c1ccccc1 | 5.03
28 | Fc1cccc2sc(Nc3nnc(-c4ccco4)o3)nc12 | 5.55
29 | CCn1c(C(=O)OC)cc2c1ccn2-c1ccc(F)cc1 | 4.77
30 | C=CCNc1ncnc2c1[nH]c1ccc(C)cc12 | 5.62
31 | COc1ccc(-c2nnc(NC(=O)c3ccc(S(=O)(=O)N4CCc5ccccc5C4)cc3)o2)cc1 | 6.66
32 | CS(=O)c1nc(-c2ccc(Br)cc2)cc(-c2ccccc2)c1C#N (centres undefined) | 4.98
33 | Cc1nn(-c2ccccc2)c(C)c1C(=O)Nc1nnc(-c2ccco2)o1 | 5.20
34 | COc1cccc2sc(Nc3nc(-c4ccccn4)cs3)nc12 | 5.75
35 | N#Cc1c(NC(=O)CSc2n[nH]c(Cc3ccccc3)n2)oc(-c2ccccc2)c1-c1ccccc1 | 5.13
36 | Clc1ccc(OCCCc2nc(-c3cccnc3)no2)c(Cl)c1 | 4.76
37 | COc1ccc2nc(NC(=O)CSc3nnnn3C3CCCCC3)sc2c1 | 4.20
38 | Cc1ccc(C2CC(c3cccc(Br)c3)Nc3nnnn32)cc1 (centres undefined) | 4.89
39 | CC(=O)c1sc(NC(=O)C2(F)C(F)(F)C(F)(F)C(F)(F)C(F)(F)C2(F)F)nc1C | 6.04
40 | Cc1cc(C)c(C#N)c(SCc2ccc3c(c2)OCO3)n1 | 4.61
41 | CCCCCCN=C(CC)c1c(O)n(CCCC)c(=O)[nH]c1=O | 4.93
42 | Cc1cc(N2CCCCC2)n2ncc(-c3ccccc3)c2n1 | 4.76
43 | COC(=O)c1sccc1NC(=O)c1cc2c(s1)CCCC2 | 5.31
44 | O=C(NCC1CCCO1)c1sc(=S)n2c1[nH]c(=O)c1ccc(C(=O)N3CCCCC3)cc12 (centres undefined) | 4.79

Row | Structure (SMILES) | pIC50
45 | Cc1n[nH]c(C)c1S(=O)(=O)N(CC(=O)Nc1ccc2c(c1)OCCO2)c1ccc(C(C)C)cc1 | 4.71
46 | Cc1oc(C(C)(C)C)cc1C(=O)Nc1ccc2c(c1)OCCO2 | 4.72
47 | OC(c1cccc(OCc2ccccc2)c1)c1nnc(-c2ccccc2)o1 (centres undefined) | 4.14
48 | O=C(Nc1ccc(Cl)c(Cl)c1)N1CCSC1c1ccco1 (centres undefined) | 5.29
49 | CC(C)(C)c1[nH]nc2c1C(Cc1ccccc1)C(C#N)=C(N)O2 (centres undefined) | 4.50
50 | CC1CCCCC1n1c(=S)[nH]c2ccccc2c1=O (centres undefined) | 5.23
51 | CCCCN(CCCNC(=O)CN1C(=O)COc2ccccc21)c1ccccc1 | 4.41
52 | Cc1cc(=O)[nH]c(SCC(=O)Nc2nc(-c3ccccc3)cs2)n1 | 5.35
53 | Nc1c(C(=O)NCCc2ccccc2)c2nc3ccccc3nc2n1CCN1CCOCC1 | 4.91
54 | CCOC(=O)N1CCN(C(=O)COc2ccc(S(=O)(=O)Nc3ccc(OCC)cc3)cc2)CC1 | 5.70
55 | O=C(COc1ccccc1)Nc1nnc(-c2ccc(Cl)s2)o1 | 5.73
56 | CCn1c(=N)n(CC(=O)C23CC4CC(CC(C4)C2)C3)c2ccccc21 | 4.89
57 | O=C1CC(c2ccco2)CC2=C1C1c3ccccc3C(=O)N1c1ccccc1N2 (centres undefined) | 4.64
58 | Cc1ccc(-c2csc3ncn(-n4c(C)ccc4C)c(=O)c23)o1 | 4.83
59 | Cc1cccn2c(=O)c3cc(C(=O)NCc4ccco4)c(=N)n(CCc4ccccc4)c3nc12 | 4.37
60 | Cc1nc2c(C(=O)NCc3ccc4c(c3)OCO4)c[nH]n2c(=O)c1Cc1ccccc1F | 5.59
61 | CC1CCCN(S(=O)(=O)c2ccc(C(=O)Nc3nnc(-c4ccccc4Cl)o3)cc2)C1 (centres undefined) | 6.39
62 | CC(=O)c1c(O)cc(C)n(Nc2nc(C)cc(C)n2)c1=O | 4.88
63 | c1ccc(-n2nnnc2Oc2cccc3cccnc23)cc1 | 5.12
64 | CCOc1ccccc1N1CCN(C(=O)Nc2ccc(F)c(Cl)c2)CC1 | 4.99
65 | CCCCCCn1c(N2CCN(c3ccccc3)CC2)nc2c1c(=O)n(C)c(=O)n2C | 4.99
66 | CCOc1ccccc1C(=O)NC(C(=O)OCC(=O)Nc1nnc(-c2ccccc2)o1)C(C)C (centres undefined) | 5.11

Row | Structure (SMILES) | pIC50
67 | O=C(c1ccc(COc2ccc3c(c2)CCC3)o1)N1CCN(c2ccccc2)CC1 | 4.97
68 | N=C(N)c1c(O)n(C2CCCCC2)c(=O)n(C2CCCCC2)c1=O | 5.24
69 | Cc1csc(NC(=O)C2CCCN(S(=O)(=O)c3ccc(Br)s3)C2)n1 (centres undefined) | 4.91
70 | COc1ccc(-c2noc(CCC(=O)N(C)c3cccc(C)c3)n2)cc1 | 4.64
71 | O=C(C1CC1)N1CCc2cc(S(=O)(=O)NCCC3=CCCCC3)ccc21 | 4.75
72 | Cc1cccc(N2C(N)=C(C#N)C(C#N)(C#N)C2c2ccccc2)c1 (centres undefined) | 4.88
73 | O=C1CCCC2=C1C(c1cccs1)n1nc(SCc3ccccc3)nc1N2 (centres undefined) | 4.80
74 | CC1CCCCN1C(=O)CSc1nc(C2CC2)nc2c1cnn2-c1ccccc1 (centres undefined) | 4.91
75 | CCCCOc1[nH]c2nc(-c3ccco3)n(Cc3ccco3)c(=N)c2c1C#N | 4.92
76 | CCc1ccc(S(=O)(=O)NCCc2csc(-c3ccccc3)n2)s1 | 5.05
77 | Cc1ccc2cc(C(c3nnnn3C3CCCC3)N(Cc3cccnc3)Cc3ccco3)c(=O)[nH]c2c1 (centres undefined) | 4.86
78 | CS(=O)(=O)N1CCc2cc(-c3csc(NC(=O)Cc4cccs4)n3)ccc21 | 4.66
79 | O=C(c1ccc(COc2ccccc2Br)o1)N1CCCCCC1 | 4.01
80 | Brc1cccc(-c2n[nH]c(-c3ccccc3)n2)c1 | 4.62
81 | Cc1nc2nc(COc3ccccc3)[nH]n2c(=O)c1Cc1ccccc1 | 5.88
82 | CCCCSC1=C(C#N)C(c2ccccc2C)C(C(=O)OCC)C(=O)N1 (centres undefined) | 4.94
83 | O=C(CNCCC1=CCCCC1)Nc1ccccc1N1CCCCC1 | 4.95
84 | COc1ccccc1N1CCN(C(=O)COc2ccc(C)cc2Br)CC1 | 4.59
85 | Oc1c(C(c2ccco2)N2CCN(C(c3ccccc3)c3ccccc3)CC2)sc2ncnn12 (centres undefined) | 4.88
86 | CCC(C)(C)n1nnnc1C(c1cc2ccc(C)cc2[nH]c1=O)N(Cc1cccnc1)Cc1ccco1 (centres undefined) | 4.82
87 | Cc1ccnc(N2CCC(C(=O)Nc3cccc(C(F)(F)F)c3)CC2)n1 | 4.08
88 | CCCCCn1c(SCCC(C)C)nc2c1c(=O)[nH]c(=O)n2C | 4.42

Row | Structure (SMILES) | pIC50
89 | CC(C)C(C(=O)NCc1ccco1)N(C(=O)CNS(=O)(=O)c1ccc(Cl)cc1)C1CCCC1 (centres undefined) | 4.61
90 | O=C(Nc1ccc2nc(-c3cccs3)[nH]c2c1)c1ccco1 | 4.08
91 | CC1=C(C(=O)OCC(C)C)C(c2cc3c(cc2Br)OCO3)NC(=O)N1C (centres undefined) | 4.74
92 | COc1ccc(OCC(O)Cn2c(=N)n(Cc3ccccc3)c3ccccc32)cc1 (centres undefined) | 4.62
93 | CCCCn1c(N2CCC(Cc3ccccc3)CC2)nc2c1c(=O)[nH]c(=O)n2C | 5.22
94 | CN(Cc1ccccc1)C(=O)CSc1nc2ccccc2c(=O)n1Cc1ccco1 | 4.97
95 | N#CCSc1nc2c(c(C3CC=CCC3)c1C#N)CCC2 (centres undefined) | 4.89
96 | CCOC(=O)C1C(=O)C=C(c2ccc(OC)cc2)CC1c1ccco1 (centres undefined) | 4.94
97 | CC1CC(N(C(=O)c2ccco2)c2ccccc2)c2ccccc2N1 (centres undefined) | 4.87
98 | Cc1c(C(=O)OCCOc2ccccc2)[nH]c2c1C(=O)CCC2 | 5.41
99 | CCCOC(=O)c1ccc(-c2c(C)noc2-c2ccc(OC)cc2O)o1 | 5.33
100 | CCCCCC(=O)Nc1ccccc1N1CCN(c2ccccc2)CC1 | 4.69
101 | CCn1cc(C(=O)Nc2nncs2)c(=O)c2cc(F)c(N3CCN(C(=O)c4ccco4)CC3)cc21 | 6.72
102 | O=C(c1cccc(F)c1)N1CCN(C(=O)c2cc(-c3ccc(Cl)cc3Cl)on2)CC1 | 5.01
103 | CN1/C(=C\C(=O)COc2ccc3c(c2)OCO3)C(C)(C)c2ccccc21 | 4.95
104 | CC(C)N(Cc1nc(-c2ccc(Cl)cc2)no1)C(=O)c1cccs1 | 4.72
105 | CCn1cc(Br)c(C(=O)Nc2ccc(C(=O)OC(C)C)cc2)n1 | 4.91
106 | Cc1ccc(S(=O)(=O)c2nc(Nc3nccs3)sc2Cl)cc1 | 5.61
107 | CCOc1cc(S(=O)(=O)N2CCN(Cc3ccccc3)CC2)ccc1Br | 4.72
108 | COCc1nnc(NC(=O)c2ccc(S(=O)(=O)N3CCCCCC3)cc2)o1 | 5.12
109 | CCOC(=O)c1csc(Nc2nc3ccc(F)cc3s2)n1 | 5.23
